Screening results as filed in PubChem.
bCat nuc transl: modulators of beta-catenin nuclear translocation, primary screen, imaging, HeLa cells, immunofluorescence, high-content. nuclear translocation activity, % at 5 µM. AID 1665, 2009. 190,000 tested, 0.3% active;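 active = nuclear translocation activity above 50% at 5 µM, with a well cell count of 50 or more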;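 also: per-cell ratio of nuclear to cytoplasmic median beta-catenin stain intensity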
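Test system: human HeLa cells, endogenous beta-catenin. Times: 24 h compound exposure, 37°C. Measured by: beta-catenin immunofluorescence imaging with DAPI.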
Autophagy HCS: autophagy modulators in MEF cells, primary screen, imaging, high-content, MEF GFP-LC3; MEF GFP-LC3 puncta imaging; test concentration mostly 10 µM; calls only at 10 µM (by protocol); 190,000 tested, 0.98% active; AID 463193, 2010;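 active = percentage of spot-positive cells more than 3 SD above its plate mean, without a fluorescence outlier flag or 80% toxicity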
CHOP inhibitor: inhibitors of CHOP promoter induction, primary screen, cell-based, unfolded protein response, luciferase reporter. inhibition, % at 10 µM. CHO-K1 CHOP-promoter luciferase, tunicamycin-induced, 15-18 h. AID 2732, 2010. 220,000 tested, 3.8% active;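 active = compounds that reduced the stress-induced luciferase reporter signal by more than about 70% of percent inhibition, limit read from the data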
L major viab: Leishmania major promastigote growth inhibition, primary screen; Leishmania major promastigotes, resazurin fluorescence viability; inhibition, % at 10 µM; 200,000 tested, 9% active; in the data active = inhibition above about 50%;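 also: promastigotes grown with compound for 44 hours at 28 °C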
Dynein transport: inhibitors of GR-EGFP nuclear translocation, primary screen, dynein cargo transport inhibitor project, imaging, high-content, 3617.4 mouse cells; 220,000 tested, 0.47% active; AID 1381, 2008; test concentration mostly 20 µM; stimulated with dexamethasone, 1 µM; active compounds read low; z-score, hits read low;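 active = plate z-score of nuclear minus cytoplasmic receptor signal below a set negative limit, without overly bright fluorescence or cell loss, cut at about -3.5 in these data, passing the limit was not always enough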;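 also: z-score of nuclear minus cytoplasmic ring GR-EGFP intensity difference per well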
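Buffer or medium – tet-free medium with charcoal-stripped serum · Signal – automated 10x imaging of fixed Hoechst-stained cells · Also added – dexamethasone agonist, 1.0 µM final, for 30 min · Incubation – induction 48 h, compound 1 h, agonist 30 min · Read-out – GR-EGFP nuclear translocation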
MT stabilize HCS: microtubule stabilizers in HeLa cells, primary screen, imaging, high-content imaging; HeLa tubulin immunostaining HCS, 24 h; share of cells brighter than vehicle mean+2SD; % tubulin-high responders, % at 10 µM; 200,000 tested, 0.83% active;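 active = plate Z-score above 3 for both tubulin-high and condensed-nucleus cell shares, with cell loss under 80%, at 10 µM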;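 also: anti alpha tubulin signal scored within the nucleus-defined area of each cell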
Of the large screens only hits and unclear results are named; the others gave an inactive call. A selection: hits, their analogues and other compounds. The true share with any hit is near 12%.

CC(C)OC(=O)c1cccnc1N1CCN(c2cccc(Cl)c2)CC1	none
COC(=O)C(CCSC)NC(=O)C(NC(=O)C1CCC(C)CC1)C(C)C (stereo not given)	L major viab 69
COc1ccc(/C=N/N=C2/NC(=O)CC(C(=O)O)S2)cc1 (stereo not given)	L major viab 58.0
CCN1CCN(c2c(Cl)cccc2NC(=O)c2ccc([N+](=O)[O-])cc2)CC1	none
O=C(O)CCC(NC(=O)C(Cc1ccc2c(c1)OCO2)NC(=O)c1ccccc1)C(=O)O (stereo not given)	none
O=C(Cc1ccsc1)N1CCc2c([nH]c3ccccc23)C1c1ccccn1 (stereo not given)	none
COCCNC(=O)C1CCC(Cn2c(=S)[nH]c3ccccc3c2=O)CC1 (stereo not given)	none
O=C(NCCc1c[nH]c2ccccc12)C1CCN(S(=O)(=O)c2ccccc2F)CC1	L major viab 98.2
Cc1cc(Cl)c(S(=O)(=O)Nc2ccon2)cc1OCC(=O)NC1CCCCC1	none
COC(=O)CNC(=O)COC(=O)/C=C/c1ccccc1[N+](=O)[O-]	none
COc1ccc(NS(=O)(=O)c2cc(NC(=O)c3cccc(OCc4c(C)noc4C)c3)ccc2OC)cc1	bCat nuc transl 63, L major viab 98, MT stabilize HCS 13
Cc1cc(C)c2c(c1)SC1=NC(c3ccccc3)(C(F)(F)F)NC(=O)N12 (stereo not given)	CHOP inhibitor 94.4
NC(=O)c1cccn1Cc1ccccc1Cl	none
Cc1nc(NC(=O)/C=C/c2ccccc2)sc1C(=O)Nc1ccccc1	CHOP inhibitor 92
COc1ccc2c(C)cc(SCC(=O)N3CCOCC3)nc2c1	none
Cc1ccc(S(=O)(=O)c2c(N)n(Cc3ccco3)c3nc4ccccc4nc23)cc1C	L major viab 91
Cc1ccc(C)c(Sc2ccc(NC(=O)CCl)cc2)c1	L major viab 100.2, Dynein transport -4.24
C=CCn1c(COc2ccc(Cl)cc2)nnc1SCC(=O)c1c(N)n(C)c(=O)n(C)c1=O	none
CCCCCCC(=O)Nc1nc(C)c(-c2csc(Nc3cc(OC)ccc3OC)n2)s1	L major viab 71.3
O=C(Nc1ccc2c(c1)OCO2)N1CCN(C/C=C/c2ccccc2)CC1	L major viab 74
Cc1nn2c(NCCCN(C)C)c3c(nc2c1-c1ccccc1)CCC3	CHOP inhibitor 93, L major viab 100 (no result: bCat nuc transl)
COc1ccc(C(c2nnnn2CCc2ccccc2)N2CCN(C3CCCC3)CC2)cc1 (stereo not given)	L major viab 99
O=C(COc1ccc(Cl)cc1)NCc1nnc(SCC(=O)Nc2ccc(F)cc2F)o1	none
Cc1ccc(Cn2cccc2/C=C2/C(=N)N3C=CSC3=NC2=O)cc1	CHOP inhibitor 94
C=CCC1CCCC(=O)N2CC[C@H](O)C12 (stereo not given in full)	none (no result: bCat nuc transl)
C=CCc1ccccc1OCC(O)CNC (stereo not given)	none
C/C(=N\Nc1ccc(C(=O)O)cc1)c1ccc(-n2ccnc2)cc1	none
COc1ccc(Br)cc1C(=O)Nc1ccc(Cc2ccncc2)cc1	L major viab 81.4
CCOc1cc(CNCCCN2CCOCC2)ccc1OCC(=O)Nc1cccc2ccccc12	L major viab 100
COc1ccc(N(C(=O)C2COc3ccccc3O2)C(C(=O)NC2CCCCC2)c2ccccc2)cc1OC (stereo not given)	L major viab 99
COc1cc(/C=C/C(=O)OCC(=O)N2CCN(C(=O)c3ccco3)CC2)ccc1O	none
COc1cc(/C=N/OCC(=O)Nc2cc(C)cc(C)c2)ccc1OCc1ccc(Cl)cc1	L major viab 96
COc1cccc(OCC(O)CN2CCOCC2)c1 (stereo not given)	none (no result: Autophagy HCS)
CCOC(=O)CSCC(=O)N1N=C(c2cccs2)CC1c1ccc(F)cc1 (stereo not given)	none
O=C(Cc1csc(Nc2nc(=S)[nH]c3ccccc23)n1)NCc1ccc(Cl)cc1	none
COc1ccc(C(=O)CSC2=C(C#N)C3(CCCCC3)C(C#N)=C(N)N2)cc1	L major viab 58
Cc1cc2nc3n(c2cc1C)CC1CC(C(=O)NCc2ccco2)N(C)C31 (stereo not given)	none (no result: Autophagy HCS, L major viab, MT stabilize HCS)
CN1CCc2c(sc3nc(SCC(=O)N4CCOCC4)nc(N)c23)C1	Autophagy HCS active
